Tm and folding enthalpy data for 37 sequences are collected here from the array DNA melting data of Ke et al. (doi:10.1101/2024.01.08.574731).

Data set [1] can be described thus: melting temperature; fluorescence melt of hairpins on a sequencing array, two-state fit, raised by 9.35 °C to match UV melts. The settings on record: sodium 0.088 M. The essentials:
(§1)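 Hairpins were imaged by Cy3 fluorescence on a sequenced MiSeq flow cell with annealed Cy3 and quencher oligos, in 50 mM Na-HEPES pH 8.0, 25 mM NaCl, in 2.5 °C steps up to 60 °C. Bootstrapped two-state fits of normalised signals gave melting temperature and folding enthalpy. Four replicates were combined by inverse variance, and fitted temperatures were raised by 9.35 °C to match UV melts.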

A short description of data set [2]: folding enthalpy; higher = less favourable; fluorescence melt of hairpins on a sequencing array, two-state fit. The settings on record: sodium 0.088 M. The essentials: as §1

Regarding GGAGTCCGAAAGGAGTCC (((.(((....))).))), the Tm in data set [1] stood at 63.3 °C. Also, the folding enthalpy in data set [2] is -44.2 kcal/mol.

In the case of GTCTTGGAAACAAGAC ((((((....)))))), the Tm in data set [1] is 54.9 °C. For the same sequence, in data set [2], the folding enthalpy is -35.3 kcal/mol.

With GCGTCGCGAAAGCCACGC ((((.((....)).)))), in data set [1], the Tm was 64 °C. For the same sequence, the folding enthalpy in data set [2] was -31.1 kcal/mol.

As to GACCGAGGAAACTCGGCC (.(((((....))))).), the Tm in data set [1] was found to be 46.6 °C. For the same sequence, the folding enthalpy in data set [2] is -15.1 kcal/mol.

On to GACAGACGAAAGTCGTC (((.(((....)))))), for which, in data set [1], the Tm was 53 °C. Also, the folding enthalpy in data set [2] is -17.8 kcal/mol.

Turning to GAGTTGGGAAACTAACTC (((((.(....).))))), in data set [1], the Tm was found to be 43.6 °C. Also, the folding enthalpy in data set [2] was -31 kcal/mol.

Take GTCGCAGGAAACCGCGAC (((((.(....).))))): the Tm in data set [1] is 58.9 °C. Further, the folding enthalpy in data set [2] is -43.1 kcal/mol.

For GTTTGGCGAAAGCCAAC (((.(((....)))))), in data set [1], the Tm worked out at 48.7 °C. Further, in data set [2], the folding enthalpy was -11.1 kcal/mol.

For GCGGTGACCGC ((((...)))), the Tm in data set [1] is 56.6 °C. In data set [2], the folding enthalpy is -23.6 kcal/mol.

GCAAATACGAAAGTATGC (((..(((....)))))): in data set [1], the Tm was 38.7 °C. In data set [2], the folding enthalpy is -21.6 kcal/mol.

For the sequence GATCTAGTCTAGATC ((((((...)))))), the Tm in data set [1] is 41.1 °C. Also, the folding enthalpy in data set [2] was -34.2 kcal/mol.

In the case of GCCAATCGAAAGATGGGC (((.(((....))).))), the Tm in data set [1] is 55.1 °C. Besides, the folding enthalpy in data set [2] was -39.5 kcal/mol.

For GATCTGCCTTCAGATC ((((((....)))))), in data set [1], the Tm stood at 49 °C. For the same sequence, the folding enthalpy in data set [2] was -30.7 kcal/mol.

On to GTATCCCGAAAGGGCTAC (((.(((....))).))), for which the Tm in data set [1] was 41.3 °C. Further, the folding enthalpy in data set [2] is -22.5 kcal/mol.

As to GATCTCGGTCGAGATC ((((((....)))))), in data set [1], the Tm stood at 56.2 °C. For the same sequence, the folding enthalpy in data set [2] is -41.5 kcal/mol.

Consider GGCTTGCGAAAGCAGGCC (((.(((....))).))), for which, in data set [1], the Tm was found to be 69.2 °C. For the same sequence, the folding enthalpy in data set [2] is -31.3 kcal/mol.

Regarding GATCTACGGCTAGATC ((((((....)))))), the Tm in data set [1] worked out at 37.1 °C. Moreover, in data set [2], the folding enthalpy is -28.7 kcal/mol.

On to GTATGCGAAAGCAATAC ((((((....))).))), for which the Tm in data set [1] was determined as 49.4 °C. Besides, the folding enthalpy in data set [2] was -20.3 kcal/mol.

In the case of GATCCACGCTTGGATC ((((((....)))))), the Tm in data set [1] is 52.5 °C. Also, the folding enthalpy in data set [2] was -38.4 kcal/mol.

As to GGACACGGAAACATGTCC (((((.(....).))))), the Tm in data set [1] was 44 °C. The folding enthalpy in data set [2] is -33 kcal/mol.

Take GCAGTGCGAAAGCGCCGC ((.(.((....)).).)): in data set [1], the Tm was found to be 52 °C. For the same sequence, the folding enthalpy in data set [2] is -17.9 kcal/mol.

On to GTGGGGGGAAACCCCTGC (..((((....))))..), for which the Tm in data set [1] came out at 42.3 °C. Moreover, the folding enthalpy in data set [2] is -11.5 kcal/mol.

Turning to GCTCTAGGAAACTAGGGC ((.((((....)))).)), the Tm in data set [1] stood at 47.1 °C. The folding enthalpy in data set [2] is -32.7 kcal/mol.

GATCGTTGAGACGATC ((((((....)))))): in data set [1], the Tm was found to be 58.1 °C. In addition, in data set [2], the folding enthalpy was -39.4 kcal/mol.

On to GGACTTGGAAACAAATCC (((.(((....))).))), for which, in data set [1], the Tm came out at 35.3 °C. Also, the folding enthalpy in data set [2] was -12.4 kcal/mol.

With GCTACGGGAAACCGTAAC (.(((((....))))).), the Tm in data set [1] was found to be 36.1 °C. Also, in data set [2], the folding enthalpy is -13.7 kcal/mol.

As to GCGTCTTCGAAAGAACGC (((..(((....)))))), the Tm in data set [1] was determined as 46.6 °C. For the same sequence, the folding enthalpy in data set [2] was -26 kcal/mol.

As to GACATTCCGAAAGGAGTC (((..(((....)))))), the Tm in data set [1] came out at 28.6 °C. Moreover, the folding enthalpy in data set [2] was -12.3 kcal/mol.

Consider GCATTAGGAAACTAGTGC (((.(((....))).))), for which the Tm in data set [1] turned out to be 40.9 °C. Moreover, the folding enthalpy in data set [2] is -28.6 kcal/mol.

On to GGATACGAAAGTATTCC ((((((....))).))), for which the Tm in data set [1] amounted to 42.9 °C. Besides, the folding enthalpy in data set [2] was -22.8 kcal/mol.

Turning to CGATGGCGGAAACGCTCG (((..(((....)))))), the Tm in data set [1] came out at 38.5 °C. Moreover, the folding enthalpy in data set [2] was -15.8 kcal/mol.

Take GGCGTCTCGAAAGAGGCC (((..(((....)))))): in data set [1], the Tm came to 53 °C. Moreover, the folding enthalpy in data set [2] was -33.3 kcal/mol.

Consider GGTTGGGCGAAAGCCACC (((..(((....)))))), for which the Tm in data set [1] came to 39.8 °C. The folding enthalpy in data set [2] is -12.7 kcal/mol.

On to GAATCTGGAAACAGATCC (.(((((....))))).), for which the Tm in data set [1] is 33.1 °C. Besides, in data set [2], the folding enthalpy was -17.1 kcal/mol.

In the case of GGCACAGGAAACTATGCC ((((.((....)).)))), in data set [1], the Tm stood at 41.7 °C. In addition, in data set [2], the folding enthalpy is -29.2 kcal/mol.

With GCTGTGCGAAAGCAACGC ((..(((....)))..)), the Tm in data set [1] was 49.9 °C. Moreover, the folding enthalpy in data set [2] was -13.7 kcal/mol.

On to GGTTCCCGAAAGGGCACC (((.(((....))).))), for which the Tm in data set [1] was found to be 51.6 °C. For the same sequence, the folding enthalpy in data set [2] was -26.2 kcal/mol.
